Laboratory results reported in ChEMBL document CHEMBL1125882, “The agonist pharmacophore of the benzodiazepine receptor. Synthesis of a selective anticonvulsant/anxiolytic” (J Med Chem, 1991).

Tests used:
Mus musculus [1] = assay: Effects on Diazepam-Induced Myorelaxation in mice was determined at 20 mg/kg; assay type: functional
[2] = biological target: GABA-A receptor; anion channel; assay: Effect on [3H]flunitrazepam binding to Benzodiazepine receptor; assay type: protein-complex assay, Rattus norvegicus
Mus musculus [3] = assay: Number of mice impaired to that of number of mice tested at 10 mg/kg; 0/10; assay type: functional
Mus musculus [4] = assay: Tested for inhibition of pentylenetetrazole (PTZ = 80 mg/kg (ip)) induced seizures in mice at a dose of 0.5-40 mg/kg i.p.; assay type: functional; conditions: route intraperitoneal
Outline: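 Mice pretreated ip with drug (0.5-40 mg/kg); 15 min later pentylenetetrazole 80 mg/kg ip. Tonic and/or clonic seizures were scored over the next 15 min. 5-14 mice per dose point; ED50 taken from the dose-response curve.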

Mus musculus [5] = assay: Effects on Diazepam-Induced Myorelaxation in mice was determined at 10 mg/kg; assay type: functional
Mus musculus [6] = assay: Number of mice impaired to that of number of mice tested at 20 mg/kg; 0/10; assay type: functional
Mus musculus [7] = assay: Effects on Diazepam-Induced Myorelaxation in mice was determined when administered along with compound 1 at 10 mg/kg; assay type: functional
Mus musculus [8] = assay: Effects on Diazepam-Induced Myorelaxation in mice was determined when administered along with compound 1 at 20 mg/kg; assay type: functional
Mus musculus [9] = species: Mus musculus; assay: Effects on Diazepam-Induced Myorelaxation in mice was determined; assay type: functional

## CCCOc1ccc2[nH]c3cnc(C(=O)OCC)c(COC)c3c2c1
Mus musculus [1]
  Impaired: 0%
[2]
  IC50: 8 nM
Mus musculus [3]
  Activity: 0
Mus musculus [4]
  ED50: 1.6 mg/kg
Mus musculus [5]
  Impaired: 0%
Mus musculus [6]
  Activity: 0

## CN1C(=O)CN=C(c2ccccc2)c2cc(Cl)ccc21 [DIAZEPAM]
Mus musculus [7]
  Impaired: 50%
Mus musculus [8]
  Impaired: 0%
Mus musculus [9]
  Impaired: 100%
